Publication PMC7594119 (ACS Omega, 2020)

Experiments:
[1] = biological target: T1, CDK6 (Homo sapiens, UniProt Q00534); test: Kinase inhibition; format: biochemical
Summary of the method: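 Purified recombinant CDK6 (pET28a+, E. coli Codon+ expression, Ni-NTA) at 1 μM was incubated with 50 μM fresh ATP and increasing test compound (0–10 μM) for 1 h at 25 °C. Malachite green stopped the reaction, with colour developed 15–20 min at room temperature.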

[2] = biological target: T1, CDK6; test: Fluorescence quenching binding studies with CDK6; conditions: for Kq (bimolecular quenching rate constant): Kq=Ksv/τ0; for ΔG: van't Hoff; for Kd: K (binding constant, modified Stern–Volmer)
[3] = biological target: T1, CDK6; test: Isothermal titration calorimetry with CDK6; conditions: ITC, 25 °C, one binding site model
Summary of the method: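 Recombinant CDK6 was expressed from pET28a+ in E. coli Codon+ cells (IPTG induction at 18 °C) and purified on Ni-NTA. Protein was dialysed against 25 mM Tris, 200 mM MgCl2, with ligand dissolved in the same buffer and 1% v/v DMSO added to protein. At 25 °C, 500 μM test compound in the syringe was titrated into 15 μM CDK6. Buffer-titration heats were subtracted before fitting n, ΔH and Ka.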

[4] = tested on: MCF-7 cells; test: Cell viability MTT assay, MCF-7; format: cell-based; conditions: Homo sapiens, MCF7, 72 h, read-out: IC50, cell viability
Summary of the method: (§1)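 Cells were seeded at 5000–5500/well in 96-well plates and exposed to test compound (0–250 μM) for 72 h. MTT (from 5 mg/mL stock in PBS, pH 7.4) was added for 4–5 h. Formazan was dissolved in DMSO and OD read at 570 nm, then converted to % viability. Data are mean ±SD, n = 3.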

[5] = tested on: A549 cells; test: Cell viability MTT assay, A549; format: cell-based; conditions: Homo sapiens, A549, 72 h, read-out: IC50, cell viability
Summary of the method: as §1

[6] = tested on: MCF-7 cells; test: Annexin-V/PI staining apoptosis, MCF-7; format: cell-based; conditions: MCF-7, IC50 concentration, 48 h
Summary of the method: (§2)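 MCF-7 and A549 cells were treated with test compound or vehicle for 48 h, then harvested. They were stained with annexin-V/PI and analysed by flow cytometry to quantify apoptotic cells.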

[7] = tested on: A549 cells; test: Annexin-V/PI staining apoptosis, A549; format: cell-based, human; conditions: A549, IC50 concentration, 48 h
Summary of the method: as §2

[8] = tested on: CDK6 expression in MCF-7 cells; test: CDK6 protein expression; format: cell-based; conditions: MCF-7, IC50 dose
Summary of the method: (§3)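 MCF-7 and A549 cells were treated with test compound or vehicle for a stipulated time, then harvested by trypsinization. They were lysed in RIPA buffer and protein was quantified by BCA. CDK6 was detected by Western blot with anti-CDK6 antibody, and band intensity was normalized to β-actin loading control.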

[9] = tested on: CDK6 expression in A549 cells; test: CDK6 protein expression; format: cell-based, human; conditions: A549, IC50 dose
Summary of the method: as §3

[10] = tested on: MCF-7 cells; test: ROS determination; format: cell-based; conditions: MCF-7, IC50 dose, 5–6 h
Summary of the method: (§4)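 MCF-7 and A549 cells were treated with test compound or DMSO vehicle for 5–6 h. They were then loaded with 10 μM H2DCFDA for 30 min, trypsinized, and washed twice with PBS. Total ROS was measured by flow cytometry.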

[11] = tested on: A549 cells; test: ROS determination; format: cell-based, human; conditions: A549, IC50 dose, 5–6 h
Summary of the method: as §4

[12] = tested on: MCF-7 cells; test: Colony formation assay, MCF-7; format: cell-based; conditions: MCF-7, IC50 concentration, 8–10 days
Summary of the method: (§5)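 MCF-7 or A549 cells were plated at about 1000–1500 cells/well in 6-well plates. They were treated with test compound for 8–10 days at 37 °C, 5% CO2, with DMSO as vehicle control. Colonies were fixed with 100% methanol, stained with crystal violet, and counted by image analysis relative to vehicle.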

[13] = tested on: A549 cells; test: Colony formation assay, A549; format: cell-based, human; conditions: A549, IC50 concentration, 8–10 days
Summary of the method: as §5

[14] = van't Hoff plot over 15, 25, 30 °C, same value printed at each temperature

T1 sequence (Q00534 whole entry): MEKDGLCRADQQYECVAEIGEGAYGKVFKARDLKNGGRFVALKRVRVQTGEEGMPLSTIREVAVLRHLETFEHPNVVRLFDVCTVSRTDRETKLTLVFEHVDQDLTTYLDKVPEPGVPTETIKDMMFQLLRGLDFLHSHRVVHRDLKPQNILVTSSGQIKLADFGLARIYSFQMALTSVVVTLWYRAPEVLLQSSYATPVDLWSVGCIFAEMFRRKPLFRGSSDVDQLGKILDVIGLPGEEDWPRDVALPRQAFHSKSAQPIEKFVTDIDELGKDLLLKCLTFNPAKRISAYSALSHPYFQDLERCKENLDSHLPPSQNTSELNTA

O=c1c(O)c(-c2ccc(O)c(O)c2)oc2cc(O)cc(O)c12 [quercetin]
IC50 [1]: 5.89 µM | Ksv (Stern–Volmer constant) ([2]; 15 °C): 16.3 10^4 M^–1 | n (number of binding sites) ([2]; 15 °C): 1.35 | Kq (bimolecular quenching rate constant) ([2]; 15 °C): 6.03 10^13 M^–1 s^–1 | ΔG ([2]; 15 °C): –9.400 kcal mol^–1 | Ksv (Stern–Volmer constant) ([2]; 25 °C): 13.6 10^4 M^–1 | TΔS ([2]; 25 °C): 2.46 kcal mol^–1 | n (number of binding sites) ([2]; 25 °C): 1.33 | Kq (bimolecular quenching rate constant) ([2]; 25 °C): 5.03 10^13 M^–1 s^–1 | ΔG ([2]; 25 °C): –9.482 kcal mol^–1 | Ksv (Stern–Volmer constant) ([2]; 30 °C): 12.2 10^4 M^–1 | TΔS ([2]; 30 °C): 2.50 kcal mol^–1 | n (number of binding sites) ([2]; 30 °C): 1.33 | Kq (bimolecular quenching rate constant) ([2]; 30 °C): 4.51 10^13 M^–1 s^–1 | ΔG ([2]; 30 °C): –9.524 kcal mol^–1 | Kd ([2]; 15 °C): 0.0769 µM | Kd ([2]; 25 °C): 0.104 µM | Kd ([2]; 30 °C): 0.143 µM | ΔH [2, 14]: –7.019 kcal mol^–1 | ΔS [2, 14]: 8.267 cal mol^–1 K^–1 | ΔH [3]: -469 ± 1.91 kJ/mol | ΔS [3]: −351 cal/mol/deg | IC50 [4]: 41.8 ± 2.21 µM | IC50 [5]: 52.4 ± 2.44 µM | cells in which apoptosis is induced [6]: ~21.10% | cells in which apoptosis is induced [7]: ~16.22% | effect on CDK6 expression [8]: decreases the CDK6 expression | effect on CDK6 expression [9]: decreases the CDK6 expression | effect on ROS production [10]: decreases the production of ROS | effect on ROS production [11]: decreases the production of ROS | effect on colonization (colony formation) [12]: significantly decreases the colonization | effect on colonization (colony formation) [13]: significantly decreases the colonization
